Active and inactive are the calls of the source. The calls are words filed in the database; no cut-off is given here. Residues, ends and D or L forms follow the SMILES beside them. *: point of attachment. Cyclohexanecarbonyl = O=C(C1CCCCC1)*; Benzoyl(4-F) = O=C(c1ccc(F)cc1)*; Decanoyl = CCCCCCCCCC(=O)*; Cbz = O=C(OCc1ccccc1)*; NHBn = c1ccc(CN*)cc1; NHCH2CH2OH = OCCN*; OtBu = CC(C)(C)O*; NEt2 = CCN(CC)*; X3 = OC1CN(*)C1; OAll = C=CCO*
Columns and labels:
HEK293 [1] = test: Modulation of recombinant human FGF141b (1 to 252 residues)-recombinant human Nav1.6 C-terminal tail (1763 to 1976 residues) protein-protein interaction expressed in HEK293 cells assessed as relative luminescence value at 50 uM measured at 2 mins interval for 20 mins by split-luciferase complementation assay relative to control; format: cell-based; details: time min 2-20
How it was run: (§1)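 Double-stable HEK293 line expressing CLuc-FGF14 and CD4-Nav1.6-C-tail-NLuc, kept on G418 and puromycin. Cells seeded for 24 h, then given compound for 1 h in serum-free, phenol red-free DMEM/F12 with a final 0.5% DMSO: 50 μM for screening, 0.25–100 μM over eight concentrations for dose-response; n = 4. D-luciferin added and read every 2 min for 20 min at 37 °C. Peak luminescence expressed as percent of per-plate DMSO mean (n = 32). IC50 from four-parameter nonlinear fit. At least 3 experiments.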

HEK293 [2] = test: Cytotoxicity against HEK293 cells assessed as reduction in cell viability measured after 18 hrs by celltiter-blue assay; details: human, hek293, 18 h
HEK293 [3] = test: Inhibition of full-length Photinus pyralis luciferase transfected in HEK293 cells at 25 uM incubated for 1 hrs by split-luciferase complementation assay; format: cell-based
How it was run: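 HEK293 cells transfected with full-length Photinus pyralis luciferase, then treated 1 h with 25 μM compound (n = 4) or 0.5% DMSO (n = 32). Luminescence read after D-luciferin addition, as in the LCA, normalized to per-plate DMSO controls. One-way ANOVA with Dunnett's test.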

HEK293 [4] = test: Modulation of recombinant human FGF141b (1 to 252 residues)-recombinant human Nav1.6 C-terminal tail (1763 to 1976 residues) protein-protein interaction expressed in HEK293 cells measured at 2 mins interval for 20 mins by split-luciferase complementation assay relative to control; format: cell-based; details: filed as modulator, time min 2-20; how it was run: as §1
[5] = biological target: T1, Sodium channel protein type 8 subunit alpha (Homo sapiens, UniProt Q9UQD0); test: Binding affinity to human recombinant Nav1.6 C-terminal domain expressed in Escherichia coli BL21 assessed as association rate constant by SPR analysis; details: filed as modulator
How it was run: (§2)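 Biacore T100 runs with FGF14 (17,896 RU) or Nav1.6 C-tail (6,800 RU) amine-coupled on CM5 at pH 5.5. Compounds at 0.195–200 μM in PBS, 0.005% Tween-20, 2% DMSO; 50 μL/min at 25 °C. 120 s association, 150 s dissociation, DMSO calibration, blank subtraction. Rates from a Langmuir 1:1 fit; KD averages the kinetic and steady-state values. At least duplicate experiments.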
Target sequence in this assay (Q9UQD0 whole entry, looked up, the tested form may be a part): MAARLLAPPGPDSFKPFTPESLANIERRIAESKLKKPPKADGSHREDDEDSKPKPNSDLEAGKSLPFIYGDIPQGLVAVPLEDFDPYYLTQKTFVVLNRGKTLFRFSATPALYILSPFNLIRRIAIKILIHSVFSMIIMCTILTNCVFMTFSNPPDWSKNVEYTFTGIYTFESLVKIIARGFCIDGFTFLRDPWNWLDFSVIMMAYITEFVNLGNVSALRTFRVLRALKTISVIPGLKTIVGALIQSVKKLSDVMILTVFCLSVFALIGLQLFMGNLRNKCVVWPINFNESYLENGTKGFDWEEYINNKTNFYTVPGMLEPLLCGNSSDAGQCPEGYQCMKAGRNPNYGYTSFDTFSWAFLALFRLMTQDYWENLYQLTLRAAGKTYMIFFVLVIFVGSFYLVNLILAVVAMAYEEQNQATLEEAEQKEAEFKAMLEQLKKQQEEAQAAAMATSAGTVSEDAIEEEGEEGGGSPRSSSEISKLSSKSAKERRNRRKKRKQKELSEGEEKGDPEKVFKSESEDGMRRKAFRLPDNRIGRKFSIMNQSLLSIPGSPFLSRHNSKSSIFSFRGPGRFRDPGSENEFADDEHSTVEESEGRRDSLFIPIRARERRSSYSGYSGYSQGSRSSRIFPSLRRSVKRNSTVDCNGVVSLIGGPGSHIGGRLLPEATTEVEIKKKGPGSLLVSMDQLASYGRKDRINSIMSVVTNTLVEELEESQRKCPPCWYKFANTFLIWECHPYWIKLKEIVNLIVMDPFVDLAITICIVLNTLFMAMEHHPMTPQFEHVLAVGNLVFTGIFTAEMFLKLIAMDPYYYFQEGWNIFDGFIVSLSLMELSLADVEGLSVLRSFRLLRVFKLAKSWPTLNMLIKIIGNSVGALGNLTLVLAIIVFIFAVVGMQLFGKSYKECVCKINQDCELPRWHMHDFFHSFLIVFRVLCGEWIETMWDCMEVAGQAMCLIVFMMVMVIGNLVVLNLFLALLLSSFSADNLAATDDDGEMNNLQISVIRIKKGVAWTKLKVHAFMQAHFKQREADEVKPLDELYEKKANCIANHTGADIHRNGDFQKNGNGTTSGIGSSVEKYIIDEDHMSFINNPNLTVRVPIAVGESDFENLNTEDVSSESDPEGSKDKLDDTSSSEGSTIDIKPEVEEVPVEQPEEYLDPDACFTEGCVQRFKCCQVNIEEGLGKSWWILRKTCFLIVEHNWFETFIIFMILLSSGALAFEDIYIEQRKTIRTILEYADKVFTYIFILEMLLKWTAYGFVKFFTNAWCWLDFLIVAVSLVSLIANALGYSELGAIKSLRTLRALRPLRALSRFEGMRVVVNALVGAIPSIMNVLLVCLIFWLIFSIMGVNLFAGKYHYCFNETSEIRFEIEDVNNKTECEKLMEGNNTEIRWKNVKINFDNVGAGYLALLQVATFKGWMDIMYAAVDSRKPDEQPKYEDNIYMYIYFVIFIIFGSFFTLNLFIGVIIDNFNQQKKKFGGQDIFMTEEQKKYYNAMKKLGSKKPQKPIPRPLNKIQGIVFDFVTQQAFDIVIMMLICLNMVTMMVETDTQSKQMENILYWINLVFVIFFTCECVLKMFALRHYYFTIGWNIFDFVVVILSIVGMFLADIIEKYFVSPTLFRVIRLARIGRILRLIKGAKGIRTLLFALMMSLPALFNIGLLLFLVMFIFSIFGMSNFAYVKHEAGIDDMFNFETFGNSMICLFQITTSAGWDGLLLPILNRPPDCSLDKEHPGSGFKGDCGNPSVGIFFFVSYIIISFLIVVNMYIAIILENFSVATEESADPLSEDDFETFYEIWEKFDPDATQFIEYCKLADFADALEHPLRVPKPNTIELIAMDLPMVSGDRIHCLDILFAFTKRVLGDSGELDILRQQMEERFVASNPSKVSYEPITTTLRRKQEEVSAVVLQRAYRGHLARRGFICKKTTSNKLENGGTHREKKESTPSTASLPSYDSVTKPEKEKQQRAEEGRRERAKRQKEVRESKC

[6] = biological target: T2, Fibroblast growth factor 14 (Homo sapiens) (UniProt Q92915); test: Binding affinity to human recombinant FGF14 expressed in Escherichia coli BL21 assessed as assessed as induction of protein denaturation by measuring change in melting temperature at 50 uM by fluorescent dye based thermal shift assay; details: filed as modulator
T2 sequence (whole entry): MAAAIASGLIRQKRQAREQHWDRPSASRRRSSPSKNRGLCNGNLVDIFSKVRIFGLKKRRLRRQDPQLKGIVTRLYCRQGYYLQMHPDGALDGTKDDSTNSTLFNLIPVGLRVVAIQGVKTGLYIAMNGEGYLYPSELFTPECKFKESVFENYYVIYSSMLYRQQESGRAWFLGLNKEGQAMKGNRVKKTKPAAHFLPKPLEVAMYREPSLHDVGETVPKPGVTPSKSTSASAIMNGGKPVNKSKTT

[7] = Modulation of recombinant human FGF141b (1 to 252 residues)-recombinant human Nav1.6 C-terminal tail (1763 to 1976 residues) protein-protein interaction expressed in HEK293 cells measured at 2 mins interval for 20 mins by split-luciferase complementation assay; format: cell-based; how it was run: as §1
[8] = biological target: T1, Sodium channel protein type 8 subunit alpha; test: Binding affinity to human recombinant Nav1.6 C-terminal domain expressed in Escherichia coli BL21 assessed as assessed as induction of protein denaturation by measuring change in melting temperature at 10 uM by fluorescent dye based thermal shift assay; details: filed as modulator, dose 50.0 µM
Target sequence in this assay (Q9UQD0 whole entry, looked up, the tested form may be a part): as the sequence (Q9UQD0 whole entry, looked up, the tested form may be a part) above

[9] = biological target: T1, Sodium channel protein type 8 subunit alpha; test: Binding affinity to human recombinant Nav1.6 C-terminal domain expressed in Escherichia coli BL21 assessed as dissociation constant by SPR analysis; how it was run: as §2
Target sequence in this assay (Q9UQD0 whole entry, the tested form may be a part): as the sequence (Q9UQD0 whole entry, looked up, the tested form may be a part) above

[10] = biological target: T1, Sodium channel protein type 8 subunit alpha; test: Binding affinity to human recombinant Nav1.6 C-terminal domain expressed in Escherichia coli BL21 assessed as dissociation rate constant by SPR analysis; details: filed as modulator; how it was run: as §2
Target sequence in this assay (Q9UQD0 whole entry, looked up, the tested form may be a part): as the sequence (Q9UQD0 whole entry, looked up, the tested form may be a part) above

CC(=O)N1CCC[C@H]1C(=O)N[C@@H](CC(C)C)C(=O)N[C@@H](CCC(=O)O)C(=O)N[C@H](C(N)=O)C(C)C (Ac-PLEV-NH2)
Activity (HEK293 [1]): 79.4%

CC(C)C[C@H](NC(=O)[C@@H]1CCCN1C(=O)OCc1ccccc1)C(=O)N[C@@H](CCC(=O)OC(C)(C)C)C(=O)N[C@H](C(=O)N1CC(O)C1)C(C)C (Cbz-PLE(OtBu)V-X3)
Activity (HEK293 [1]): 112%

CCN(CC)C(=O)[C@@H](NC(=O)[C@H](CCC(=O)OC(C)(C)C)NC(=O)[C@H](CC(C)C)NC(=O)[C@@H]1CCCN1C(=O)OCc1ccccc1)C(C)C (Cbz-PLE(OtBu)V-NEt2)
Activity (HEK293 [1]): 92.3%

CC(C)C[C@H](NC(=O)[C@@H]1CCCN1C(=O)C1CCCCC1)C(=O)N[C@@H](CCC(=O)OC(C)(C)C)C(=O)N[C@H](C(N)=O)C(C)C (Cyclohexanecarbonyl-PLE(OtBu)V-NH2)
Activity (HEK293 [1]): 104%

CC(C)C[C@H](NC(=O)[C@@H]1CCCN1C(=O)OCc1ccccc1)C(=O)N[C@@H](CCC(=O)OC(C)(C)C)C(=O)N[C@H](C(=O)NCCO)C(C)C (Cbz-PLE(OtBu)V-NHCH2CH2OH)
Activity (HEK293 [1]): 118%

CCCCCCCCCC(=O)N1CCC[C@H]1C(=O)N[C@@H](CC(C)C)C(=O)N[C@@H](CCC(=O)OC(C)(C)C)C(=O)N[C@H](C(N)=O)C(C)C (Decanoyl-PLE(OtBu)V-NH2)
Activity (HEK293 [1]): 114%

CC(C)C[C@H](NC(=O)[C@@H]1CCCN1C(=O)c1ccc(F)cc1)C(=O)N[C@@H](CCC(=O)OC(C)(C)C)C(=O)N[C@H](C(N)=O)C(C)C ({Benzoyl(4-F)}-PLE(OtBu)V-NH2)
Activity (HEK293 [2]): Non-Toxic | inhibition (HEK293 [3]): inactive

CNC(=O)[C@@H](NC(=O)[C@H](CCC(=O)OC(C)(C)C)NC(=O)[C@H](CC(C)C)NC(=O)[C@@H]1CCCN1C(=O)OCc1ccccc1)C(C)C (Cbz-PLE(OtBu)V-NHMe)
Activity (HEK293 [1]): 103%

C=CCOC(=O)[C@@H](NC(=O)[C@H](CCC(=O)OC(C)(C)C)NC(=O)[C@H](CC(C)C)NC(=O)[C@@H]1CCCN1C(=O)OCc1ccccc1)C(C)C (Cbz-PLE(OtBu)V-OAll)
Efficacy (HEK293 [4]): 90.7% | K [5]: 2.57 10^5/M/s | Activity (HEK293 [2]): Non-Toxic | ΔTm [6]: 0.67 °C | IC50 [7]: 15.4 µM | Activity (HEK293 [1]; filed as modulator): 11.9% | inhibition (HEK293 [3]): inactive | ΔTm [8]: -0.87 °C | Kd [9]: > 200 µM | K [10]: 4.49 10^-3/s

CC(C)C[C@H](NC(=O)[C@@H]1CCCN1)C(=O)N[C@@H](CCC(=O)OC(C)(C)C)C(=O)N[C@H](C(N)=O)C(C)C (H-PLE(OtBu)V-NH2)
Activity (HEK293 [1]): 114%

CC(C)C[C@H](NC(=O)[C@@H]1CCCN1C(=O)OCc1ccccc1)C(=O)N[C@@H](CCC(=O)OC(C)(C)C)C(=O)N[C@H](C(=O)NCc1ccccc1)C(C)C (Cbz-PLE(OtBu)V-NHBn)
Activity (HEK293 [2]): Non-Toxic | Activity (HEK293 [1]): 134% | inhibition (HEK293 [3]): inactive

COC(=O)[C@@H](NC(=O)[C@H](CCC(=O)OC(C)(C)C)NC(=O)[C@H](CC(C)C)NC(=O)[C@@H]1CCCN1C(=O)OCc1ccccc1)C(C)C (Cbz-PLE(OtBu)V-OMe)
Efficacy (HEK293 [4]): 93.3% | Activity (HEK293 [2]): Non-Toxic | IC50 [7]: 22.4 µM | Activity (HEK293 [1]; filed as modulator): 39.8% | inhibition (HEK293 [3]): inactive

COC(=O)[C@@H](NC(=O)[C@H](CCC(=O)OC(C)(C)C)NC(=O)[C@H](CC(C)C)NC(=O)[C@@H]1CCCN1C(C)=O)C(C)C (Ac-PLE(OtBu)V-OMe)
Activity (HEK293 [1]): 95%

Source: ChEMBL document CHEMBL4699573, “Design, Synthesis, and Pharmacological Evaluation of Analogues Derived from the PLEV Tetrapeptide as Protein-Protein Interaction Modulators of Voltage-Gated Sodium Channel 1.6” (J Med Chem, 2020)
